UPR XBP1 act – activators of adaptive arm of unfolded protein response (XBP1) | activation, % at 20 µM | 0.33% of 330,000 active | CHO-XBP1 luciferase reporter, IRE1-XBP1 UPR activation, luminescence; percent of tunicamycin response, DMSO as zero;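 active = versus positive control, 20 µM dose yields 30% or more activation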
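Test system: CHO-XBP1 luciferase reporter cells | Buffer or medium: Serum-containing F12 medium, 10% FBS | Schedule: 6 h compound exposure at 37 °C, 5% CO2 | Detection: Steady-Glo luciferase glow luminescence, 10 min after reagent addition | Read-out basis: Activation, % of tunicamycin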
UPR CHOP act – activators of apoptotic arm of unfolded protein response (CHOP); CHO-CHOP luciferase reporter, UPR activation, luminescence; percent of tunicamycin response over DMSO baseline; activation, % at 10 µM; 0.34% of 330,000 active; AID 449763;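 active = at 10 µM dose, activation of 40% or more, normalized to positive control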
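System: CHO-CHOP luciferase reporter cell line; amount: 500 cells/well; buffer or medium: F12 medium containing 10% fetal bovine serum; incubation: 6 h compound exposure at 37 °C after overnight seeding; measured by: luciferase luminescence after 10 min with Steady-Glo reagent; evaluation: % reporter activation, DMSO baseline versus tunicamycin full activation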
697 NFkB inh – lowers PMA/ionomycin-induced NF-kB signal in 697 B cells; inhibition, % at 4 µM; AID 435022; 0.33% of 330,000 active; 697 B-cell NF-kB luciferase reporter, 16 h; in the data active = inhibition above about 35%
CHOP inhibitor – inhibitors of CHOP induction in ER stress response | 3.8% of 220,000 active | inhibition, % at 10 µM | CHO-K1 CHOP-promoter luciferase, tunicamycin-induced, 15-18 h | AID 2732;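 active = compounds that reduced the stress-induced luciferase reporter signal by more than about 70% of percent inhibition, limit read from the data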
Jurkat NFkB inh – lowers PMA/ionomycin-induced NF-kB signal in Jurkat cells; PMA/ionomycin-induced NF-kB luciferase reporter, luminescence; inhibition, % at 4 µM; 0.53% of 330,000 active; AID 435003; in the data active = inhibition above about 50%
Jurkat NFkB conf – inhibitors of the PMA/ionomycin-induced NF-kB reporter in Jurkat cells, retest; shares compounds with Jurkat NFkB inh; Jurkat NF-kB luciferase, 16 h; inhibition, % at 4 µM; 27% of 2,700 active; AID 435020;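 active = inhibition reaching about 45% at 4 µM in either replicate, limit read from the data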
697 NFkB conf – lowers PMA/ionomycin-induced NF-kB signal in 697 B cells; 35% of 2,000 active; shares compounds with 697 NFkB inh; AID 449746; inhibition, % at 4 µM; 697 B-cell NF-kB luciferase, 16 h; in the data active = inhibition mostly above about 28%, no sharp cut-off; inactive = mostly below about 22%
CHOP UPR conf – apoptotic UPR (CHOP) activation, confirmed. shares compounds with UPR CHOP act. activation, % at 10 µM. 64% of 1,000 active. CHO-CHOP cells, CHOP-luciferase reporter luminescence; percent of tunicamycin response, DMSO as zero; in the data active = activation above about 33%
XBP1 UPR conf – adaptive UPR (XBP1) activation, confirmed; 63% of 1,000 active; shares compounds with UPR XBP1 act; CHO-XBP1 IRE1-XBP1 luciferase reporter, luminescence; activation, % at 20 µM;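 active = reporter signal at least 30% of the positive control's activation in two or more of four replicate wells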
A number is an active result; 0 = inactive; - = no result shown. Shown is part of a subset that was picked to be rich in hits.

SMILES	UPR XBP1 act	UPR CHOP act	697 NFkB inh	CHOP inhibitor	Jurkat NFkB inh	Jurkat NFkB conf	697 NFkB conf	others
COC(=O)C1=C(c2c(C)noc2C)C[C@@H]2CC[C@H]1N2C(=O)NC1CCCCC1	0	0	0	-	0	-	-
Cn1cc2c([N+](=O)[O-])cc([N+](=O)[O-])cc2n1	-	-	-	0	-	-	-
C=C(C)[C@@]12OC3(c4ccccc4)O[C@@H]1C1[C@@H]4O[C@]4(CO)[C@@H](O)[C@]4(O)C(=O)C(C)=C[C@H]4[C@@]1(O3)[C@H](C)[C@H]2OC(=O)/C=C/C=C/c1ccccc1 (some centres not stated)	47.0	0	0	-	81.4	0	-	XBP1 UPR conf=60.9
C[n+]1c(-c2ccccc2)c2cc(N)ccc2c2ccc(N)cc21	0	0	57.7	-	66.5	61.9	54.5
CC(C)(O)/C=C/C(=O)[C@](C)(O)C1[C@H](O)C[C@@]2(C)C3CC=C4C(C[C@H](O)[C@@H](O)C4(C)C)[C@]3(C)C(=O)C[C@]12C (some centres not stated)	0	0	41.4	-	62.4	0	50.2
CNC(=O)c1cccn(Cc2ccc(C(F)(F)F)cc2)c1=O	0	0	49.9	0	0	-	61.2
CC1=C2[C@@H]3OC(=O)[C@H](C)C3CC[C@@]2(C)C=CC1=O (some centres not stated)	0	0	0	-	0	-	-
CC(C)(C)c1cc(C=C(C#N)C#N)cc(C(C)(C)C)c1O	0	0	0	0	55.5	72.8	0
CCOc1ccccc1CN1C2CCC1CC(c1ccc(C)cc1)C2 (configuration not stated)	0	0	0	-	0	-	-
Cn1cnc([N+](=O)[O-])c1Sc1ccc([N+](=O)[O-])cc1	0	0	36.2	0	0	-	42.8
Cc1ccc(-c2cc(-c3ccc(C)cc3)[n+](-c3ccccc3)c(-c3ccc(C)cc3)c2)cc1	0	54.7	0	-	96.8	85.9	-	CHOP UPR conf=69.0
CC(C)(C)n1cc(C(=O)c2ccc3ccccc3c2O)cn1	0	0	0	0	0	0	0
Cc1ncc2n1-c1ccc(Cl)cc1C(c1ccccc1F)=NC2	0	0	0	-	0	-	-
CCc1cc(=O)oc2c(C)c(OCC(=O)N3C[C@H]4C[C@@H](C3)c3cccc(=O)n3C4)ccc12	0	0	0	-	0	-	-
CCOc1ccc(-c2c(C)n(-c3ccc(OCC)cc3)c3[n+]2CCCCC3)cc1	0	0	48.1	0	100.3	78.8	59.5
COC(=O)C1=C(c2ccccc2)C[C@@H]2CC[C@H]1N2C(=O)NC1CCCCC1	0	0	0	-	0	-	-
COc1ccc(C2=NCc3nnc(C)n3-c3ccc(Cl)cc32)cc1Cl	0	0	44.9	0	0	-	35.4
COc1cc(C=C(C#N)C#N)cc(O)c1O	-	-	-	0	-	-	-
CC(C)(C)n1cc(C(=O)c2ccccc2OCCCF)cn1	0	0	0	-	0	-	-
Nc1ccccc1C(=O)OCCOc1ccccc1	0	0	0	0	0	0	0
O=c1c2ccccc2nc(/C=C/c2ccccc2)n1-c1ccc(O)cc1	0	0	0	-	0	-	-
COC1=CC(=O)[C@]2(C=C1OC)OC[C@@H]1Oc3c(ccc4c3C=CC(C)(C)O4)C(=O)[C@@H]12	0	0	77.5	-	52.4	74.2	87.0
COC(=O)C1=C(c2cccc(C#N)c2)C[C@@H]2CC[C@H]1N2C(=O)NCC1CC1	0	0	0	-	0	-	-
O=c1c2ccccc2nc(/C=C/c2ccc([N+](=O)[O-])o2)n1-c1ccc(O)cc1	0	93.6	0	0	91.1	66.8	-	CHOP UPR conf=37.4
C[C@]12CCC3C(CC[C@H]4C[C@@H](O)CC[C@]34C)C1C[C@H](Br)[C@@H]2O (some centres not stated)	0	0	0	-	0	-	-

Source: PubChem (several laboratories)
